Test results published in ChEMBL document CHEMBL5058577, “EUbOPEN Chemogenomics Library 2 (Multiplex)” (2022).

Test system: HEK-293T
Assay: Multiplex assay against HEK293T
Type: toxicity, cell-based
Settings: human
Summary of the method: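 Compound was added to live cells that had been stained at seeding with Hoechst33342, BioTracker Green Microtubule Cytoskeleton Dye, MitoTracker Red and Annexin V Alexa Fluor 680, and imaging followed on a CQ1 microscope at 37°C and 5% CO2. CellPathfinder machine-learning gating divided cells into Hoechst high-intensity objects or normal cells, normal cells into healthy, pyknosed or fragmented nuclei, and pyknosed cells into mitotic or apoptotic. Tubulin, mitochondrial-mass and membrane-permeability phenotypes are per cents of healthy-nucleus cells.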

[1] = 12 h, 1 µM, compound concentration 1 uM, replicate 1
[2] = 12 h, 1 µM, compound concentration 1 uM, replicate 2
[3] = 12 h, 10 µM, compound concentration 10 uM, replicate 1
[4] = 12 h, 10 µM, compound concentration 10 uM, replicate 2
[5] = 24 h, 1 µM, compound concentration 1 uM, replicate 1
[6] = 24 h, 1 µM, compound concentration 1 uM, replicate 2
[7] = 24 h, 10 µM, compound concentration 10 uM, replicate 1
[8] = 24 h, 10 µM, compound concentration 10 uM, replicate 2
[9] = 48 h, 1 µM, compound concentration 1 uM, replicate 1
[10] = 48 h, 1 µM, compound concentration 1 uM, replicate 2
[11] = 48 h, 10 µM, compound concentration 10 uM, replicate 1
[12] = 48 h, 10 µM, compound concentration 10 uM, replicate 2

With `COc1cc2nc(N3CCN(C(=O)COc4c(OC)cccc4C(C)C)CC3)nc(N)c2cc1OC.Cl.Cl` the “Population Apoptotic (%)” value [1] was 35%, the “Population Fragmented Nuclei (%)” value [1] was 12% and the “Population Healthy Nuclei (%)” value [1] was 77%. For the same compound, the “Population Hoechst High Intensity Objects (%)” value [1] was 5%, the “Population Membrane Permeable-Phenotype (%)” value [1] was 0% and the “Population Mitochondria Different-Phenotype (%)” value [1] was 48%. For the same compound, the “Population Mitotic Cells (%)” value [1] was 64%, the “Population Normal (%)” value [1] was 94% and the “Population Pyknosed Nuclei (%)” value [1] was 9%. The “Population Tubulin-Different-Phenotype (%)” value [1] was 23%, the “Total Cell Count” value [1] was 402 and the “Population Apoptotic (%)” value [2] was 46%. The “Population Fragmented Nuclei (%)” value [2] was 8%, the “Population Healthy Nuclei (%)” value [2] was 81% and the “Population Hoechst High Intensity Objects (%)” value [2] was 4%. The “Population Mitochondria Different-Phenotype (%)” value [2] was 58%, the “Population Mitotic Cells (%)” value [2] was 53% and the “Population Normal (%)” value [2] was 95%. The “Population Tubulin-Different-Phenotype (%)” value [2] was 18%, the “Total Cell Count” value [2] was 365 and the “Population Apoptotic (%)” value [3] was 52%. The “Population Fragmented Nuclei (%)” value [3] was 13%, the “Population Healthy Nuclei (%)” value [3] was 69% and the “Population Hoechst High Intensity Objects (%)” value [3] was 25%. The “Population Membrane Permeable-Phenotype (%)” value [3] was 1%, the “Population Mitochondria Different-Phenotype (%)” value [3] was 74% and the “Population Mitotic Cells (%)” value [3] was 48%. For the same compound, the “Population Normal (%)” value [3] was 74%, the “Population Pyknosed Nuclei (%)” value [3] was 17% and the “Population Tubulin-Different-Phenotype (%)” value [3] was 81%. The “Total Cell Count” value [3] was 386, the “Population Apoptotic (%)” value [4] was 57% and the “Population Fragmented Nuclei (%)” value [4] was 14%. The “Population Healthy Nuclei (%)” value [4] was 67%, the “Population Hoechst High Intensity Objects (%)” value [4] was 18% and the “Population Membrane Permeable-Phenotype (%)” value [4] was 3%. The “Population Mitochondria Different-Phenotype (%)” value [4] was 66%, the “Population Mitotic Cells (%)” value [4] was 42% and the “Population Normal (%)” value [4] was 81%. For the same compound, the “Population Pyknosed Nuclei (%)” value [4] was 18%, the “Population Tubulin-Different-Phenotype (%)” value [4] was 66% and the “Total Cell Count” value [4] was 286. For the same compound, the “Population Apoptotic (%)” value [5] was 35%, the “Population Fragmented Nuclei (%)” value [5] was 11% and the “Population Healthy Nuclei (%)” value [5] was 77%. For the same compound, the “Population Hoechst High Intensity Objects (%)” value [5] was 5%, the “Population Membrane Permeable-Phenotype (%)” value [5] was 0% and the “Population Mitochondria Different-Phenotype (%)” value [5] was 27%. The “Population Mitotic Cells (%)” value [5] was 64%, the “Population Normal (%)” value [5] was 95% and the “Population Pyknosed Nuclei (%)” value [5] was 10%. The “Population Tubulin-Different-Phenotype (%)” value [5] was 19%, the “Total Cell Count” value [5] was 540 and the “Population Apoptotic (%)” value [6] was 42%. For the same compound, the “Population Fragmented Nuclei (%)” value [6] was 8%, the “Population Healthy Nuclei (%)” value [6] was 84% and the “Population Hoechst High Intensity Objects (%)” value [6] was 2%. For the same compound, the “Population Mitochondria Different-Phenotype (%)” value [6] was 44%, the “Population Mitotic Cells (%)” value [6] was 57% and the “Population Normal (%)” value [6] was 97%. For the same compound, the “Population Pyknosed Nuclei (%)” value [6] was 7%, the “Population Tubulin-Different-Phenotype (%)” value [6] was 16% and the “Total Cell Count” value [6] was 472. The “Population Apoptotic (%)” value [7] was 42%, the “Population Fragmented Nuclei (%)” value [7] was 14% and the “Population Healthy Nuclei (%)” value [7] was 64%. The “Population Hoechst High Intensity Objects (%)” value [7] was 29%, the “Population Membrane Permeable-Phenotype (%)” value [7] was 2% and the “Population Mitochondria Different-Phenotype (%)” value [7] was 68%. The “Population Mitotic Cells (%)” value [7] was 57%, the “Population Normal (%)” value [7] was 70% and the “Population Pyknosed Nuclei (%)” value [7] was 21%. For the same compound, the “Population Tubulin-Different-Phenotype (%)” value [7] was 69%, the “Total Cell Count” value [7] was 498 and the “Population Apoptotic (%)” value [8] was 51%. For the same compound, the “Population Fragmented Nuclei (%)” value [8] was 13%, the “Population Healthy Nuclei (%)” value [8] was 59% and the “Population Hoechst High Intensity Objects (%)” value [8] was 39%. The “Population Mitochondria Different-Phenotype (%)” value [8] was 72%, the “Population Mitotic Cells (%)” value [8] was 48% and the “Population Normal (%)” value [8] was 60%. The “Population Pyknosed Nuclei (%)” value [8] was 27%, the “Population Tubulin-Different-Phenotype (%)” value [8] was 63% and the “Total Cell Count” value [8] was 286. For the same compound, the “Population Apoptotic (%)” value [9] was 28%, the “Population Fragmented Nuclei (%)” value [9] was 16% and the “Population Healthy Nuclei (%)” value [9] was 76%. The “Population Hoechst High Intensity Objects (%)” value [9] was 2%, the “Population Membrane Permeable-Phenotype (%)” value [9] was 1% and the “Population Mitochondria Different-Phenotype (%)” value [9] was 18%. For the same compound, the “Population Mitotic Cells (%)” value [9] was 71%, the “Population Normal (%)” value [9] was 97% and the “Population Pyknosed Nuclei (%)” value [9] was 6%. The “Population Tubulin-Different-Phenotype (%)” value [9] was 11%, the “Total Cell Count” value [9] was 930 and the “Population Apoptotic (%)” value [10] was 11%. The “Population Fragmented Nuclei (%)” value [10] was 15%, the “Population Healthy Nuclei (%)” value [10] was 78% and the “Population Hoechst High Intensity Objects (%)” value [10] was 3%. The “Population Membrane Permeable-Phenotype (%)” value [10] was 0%, the “Population Mitotic Cells (%)” value [10] was 88% and the “Population Normal (%)” value [10] was 96%. For the same compound, the “Population Tubulin-Different-Phenotype (%)” value [10] was 12%, the “Total Cell Count” value [10] was 737 and the “Population Apoptotic (%)” value [11] was 31%. For the same compound, the “Population Fragmented Nuclei (%)” value [11] was 18%, the “Population Healthy Nuclei (%)” value [11] was 56% and the “Population Hoechst High Intensity Objects (%)” value [11] was 41%. For the same compound, the “Population Membrane Permeable-Phenotype (%)” value [11] was 3%, the “Population Mitochondria Different-Phenotype (%)” value [11] was 48% and the “Population Mitotic Cells (%)” value [11] was 68%. The “Population Normal (%)” value [11] was 58%, the “Population Pyknosed Nuclei (%)” value [11] was 25% and the “Population Tubulin-Different-Phenotype (%)” value [11] was 56%. For the same compound, the “Total Cell Count” value [11] was 660, the “Population Apoptotic (%)” value [12] was 30% and the “Population Fragmented Nuclei (%)” value [12] was 17%. For the same compound, the “Population Healthy Nuclei (%)” value [12] was 59%, the “Population Hoechst High Intensity Objects (%)” value [12] was 46% and the “Population Membrane Permeable-Phenotype (%)” value [12] was 1%. For the same compound, the “Population Mitochondria Different-Phenotype (%)” value [12] was 49%, the “Population Mitotic Cells (%)” value [12] was 69% and the “Population Normal (%)” value [12] was 53%. The “Population Pyknosed Nuclei (%)” value [12] was 23%, the “Population Tubulin-Different-Phenotype (%)” value [12] was 38% and the “Total Cell Count” value [12] was 430.
